Common to all, as to type: cell-based
The target of assay [1] is T1, Retinoic acid receptor RXR-alpha (Homo sapiens, UniProt P19793).
T1 sequence (P19793 whole entry): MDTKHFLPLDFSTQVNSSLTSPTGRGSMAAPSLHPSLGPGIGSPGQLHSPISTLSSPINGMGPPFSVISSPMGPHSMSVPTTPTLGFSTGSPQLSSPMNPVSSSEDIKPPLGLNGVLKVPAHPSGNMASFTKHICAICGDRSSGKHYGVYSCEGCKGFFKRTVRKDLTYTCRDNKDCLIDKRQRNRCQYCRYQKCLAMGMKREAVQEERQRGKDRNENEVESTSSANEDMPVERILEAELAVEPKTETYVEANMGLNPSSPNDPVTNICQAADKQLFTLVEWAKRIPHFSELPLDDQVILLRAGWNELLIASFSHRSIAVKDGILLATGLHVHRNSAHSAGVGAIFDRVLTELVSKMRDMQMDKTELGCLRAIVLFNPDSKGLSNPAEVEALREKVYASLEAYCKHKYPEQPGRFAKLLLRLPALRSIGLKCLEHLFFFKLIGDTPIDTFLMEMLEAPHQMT
The assay can be described thus: Agonist activity at Gal4-LBD fused RXRalpha (unknown origin) expressed in HEK293T cells after 14 to 16 hrs by dual-Glo luciferase assay. The essentials: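 Gal4-hybrid RXRα/β/γ reporter gene assays in HEK293T cells. Fold activation is the maximal fold activation versus 0.1% DMSO.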

Assay [2] is described as follows: Agonist activity at full-length human RXR/LXR expressed in HEK293T cells at 10 uM after 14 to 16 hrs by dual-glo luciferase reporter gene assay relative to untreated control. The following applies: HEK-293T, read-out: Activity. The essentials:
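RXR:LXR or RXR:PPARγ heterodimer reporter assay with test compound alone. Activation expressed relative to 0.1% DMSO vehicle. Three independent experiments, each in duplicate; mean reported.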

The species named for assay [3] is Homo sapiens. The assay can be described thus: Agonist activity at full-length human PPARgamma/RXR expressed in HEK293T cells at 10 uM after 14 to 16 hrs by dual-glo luciferase reporter gene assay relative to untreated control. Summed up: (§1)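 RXR:PPARγ heterodimer reporter assay in HEK293T cells with test compound alone. Mean relative activation is taken versus 0.1% DMSO, from three independent experiments each run in duplicate.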

Assay [4] deals with T2, Retinoic acid receptor gamma (Homo sapiens) (UniProt P13631).
T2 sequence (whole entry): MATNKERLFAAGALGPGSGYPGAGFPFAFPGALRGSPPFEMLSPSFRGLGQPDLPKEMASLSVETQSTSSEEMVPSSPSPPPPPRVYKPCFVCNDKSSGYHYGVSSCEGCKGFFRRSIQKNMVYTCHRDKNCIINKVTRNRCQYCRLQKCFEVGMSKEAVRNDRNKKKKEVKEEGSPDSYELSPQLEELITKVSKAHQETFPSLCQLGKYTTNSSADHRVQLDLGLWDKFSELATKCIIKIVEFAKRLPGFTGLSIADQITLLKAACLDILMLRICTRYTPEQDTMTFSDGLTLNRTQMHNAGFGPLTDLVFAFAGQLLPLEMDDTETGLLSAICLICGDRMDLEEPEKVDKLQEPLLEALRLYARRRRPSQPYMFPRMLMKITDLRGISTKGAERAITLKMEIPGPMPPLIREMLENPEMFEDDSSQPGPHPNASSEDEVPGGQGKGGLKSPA
As to the kind of experiment: Agonist activity at Gal4-LBD fused RARgamma (unknown origin) expressed in HEK293T cells after at 10 uM 14 to 16 hrs by dual-Glo luciferase assay. Summed up:
(§2)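 Gal4-hybrid reporter gene selectivity panel of related nuclear receptors (PPARα/β/γ, RARα/β/γ) in HEK293T cells. Activity is read as mean fold activation versus 0.1% DMSO vehicle, n ≥ 2.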

Assay [5] concerns the target T3, Peroxisome proliferator-activated receptor delta (Homo sapiens) (UniProt Q03181).
T3 sequence (whole entry): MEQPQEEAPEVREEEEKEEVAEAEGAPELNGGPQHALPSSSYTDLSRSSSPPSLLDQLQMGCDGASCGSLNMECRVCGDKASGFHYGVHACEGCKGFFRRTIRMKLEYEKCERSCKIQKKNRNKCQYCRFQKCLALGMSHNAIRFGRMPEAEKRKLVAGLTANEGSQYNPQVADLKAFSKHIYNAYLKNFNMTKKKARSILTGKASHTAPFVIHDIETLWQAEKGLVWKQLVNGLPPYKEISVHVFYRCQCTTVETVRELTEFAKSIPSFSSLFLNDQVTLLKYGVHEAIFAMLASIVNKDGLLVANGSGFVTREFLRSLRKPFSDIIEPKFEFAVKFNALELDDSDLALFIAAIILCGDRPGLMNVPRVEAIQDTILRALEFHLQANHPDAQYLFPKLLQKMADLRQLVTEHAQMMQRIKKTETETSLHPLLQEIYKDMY
As to the kind of experiment: Agonist activity at Gal4-LBD fused PPARbeta (unknown origin) expressed in HEK293T cells at 10 uM after 14 to 16 hrs by dual-Glo luciferase assay. The essentials:
as §2

Assay [6] is filed under the species Homo sapiens. As to the kind of experiment: Agonist activity at full-length human PPARgamma/RXR expressed in HEK293T cells at 20 uM after 14 to 16 hrs by dual-glo luciferase reporter gene assay relative to untreated control. Summed up:
as §1

In assay [7] the target is T4, Retinoic acid receptor RXR-gamma (Homo sapiens) (UniProt P48443).
T4 sequence (whole entry): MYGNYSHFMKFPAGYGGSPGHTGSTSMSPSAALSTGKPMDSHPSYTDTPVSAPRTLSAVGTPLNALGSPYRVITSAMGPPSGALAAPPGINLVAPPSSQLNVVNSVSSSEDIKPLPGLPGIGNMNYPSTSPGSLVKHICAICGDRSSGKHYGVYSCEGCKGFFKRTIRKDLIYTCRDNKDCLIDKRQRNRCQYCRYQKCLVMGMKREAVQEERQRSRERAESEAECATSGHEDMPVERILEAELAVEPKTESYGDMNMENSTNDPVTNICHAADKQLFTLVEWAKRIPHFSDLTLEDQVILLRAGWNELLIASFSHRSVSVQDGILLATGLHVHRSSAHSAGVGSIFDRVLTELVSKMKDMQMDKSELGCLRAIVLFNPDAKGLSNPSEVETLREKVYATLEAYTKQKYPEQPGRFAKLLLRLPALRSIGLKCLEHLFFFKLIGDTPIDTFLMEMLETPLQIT
The assay can be described thus: Agonist activity at Gal4-LBD fused RXRgamma (unknown origin) expressed in HEK293T cells at 20 uM after 14 to 16 hrs by dual-Glo luciferase assay.

Activity calls are given as the source filed them. The calls are words filed in the database; no cut-off is given here.

`Cc1cc(-c2cc(C(F)(F)F)cc(C(F)(F)F)c2)ccc1CC(=O)O` returned a half-maximal effective concentration (EC50) in assay [1] of 0.21 µM. In assay [2], the activity at 10 µM amounted to 63%. In the assay listed under Homo sapiens [3], this molecule returned an Activity of 139%. Also, the Activity result in assay [4] and in assay [5] was “Active” in each case.
`Cc1cc(-c2ccc(C(=O)O)cc2)cc(C(C)(C)C)c1` registered an EC50 in assay [1] of 8 µM. Moreover, the Activity in the assay filed under Homo sapiens [6] amounted to 91%. The Activity result in assay [7] was “inactive”.
On to `Cc1cc(-c2cc(C(C)(C)C)cc(C(C)(C)C)c2)ccc1C(=O)O`, for which the Activity result in assay [4] and in assay [5] was “Active” in each case.

These data come from ChEMBL document CHEMBL4304816, “A Novel Biphenyl-based Chemotype of Retinoid X Receptor Ligands Enables Subtype and Heterodimer Preferences” (ACS Med Chem Lett, 2019).
